Source: ChEMBL document CHEMBL1142654, “Partition-variant desferrithiocin analogues: organ targeting and increased iron clearance” (J Med Chem, 2005)

Tests used:
Monkey = assay: Percentage of iron clearing efficiency was measured in monkey after administration at 150 umol/kg (n=4); format: functional
How it was run: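 Cebus apella monkeys iron-overloaded with iv iron dextran to about 500 mg Fe/kg, at least 60 days before use. Single po dose of 150 µmol/kg as solution or suspension in 40% Cremophor RH-40/water. Stool and urine collected every 24 h, from 4 days before dosing to 5 days after. Iron measured by flame atomic absorption. ICE = (2-day post-dose iron minus mean 4-day baseline) / theoretical excretion × 100. Mean ± SEM.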

[1] = Lipophilicity (Log Papp) was measured at pH 7.4; Activity expressed as the log of the fraction in the octanol layer; format: physicochemical; settings: octanol/aqueous phase
How it was run: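 Shake-flask octanol/water distribution at pH 7.4 in 50 mM TRIS buffer, uncorrected for partial ionization. Quadruplicate samples shaken with 1-octanol overnight, layers left to settle 1-2 h before separation. Room temperature (22-24 °C), UV spectrometric read-out, value given as log of fraction in octanol layer.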

| Compound | log fraction in octanol layer [1] | Activity (Monkey) [%] |
| --- | --- | --- |
| O=C(O)[C@H]1CSC(c2cccc(O)c2O)=N1 | -1.67 | 5.8 |
| O=C(O)[C@H]1CSC(c2ccc(O)cc2O)=N1 | -1.33 | 4.2 |
| COc1ccc(C2=N[C@@H](C(=O)O)CS2)c(O)c1 | -0.89 | 16.2 |
| COc1cccc(C2=N[C@@](C)(C(=O)O)CS2)c1O | -1.12 | 22.5 |

Further lines, with some results ahead:

| log fraction in octanol layer [1] | Compound | Activity (Monkey) [%] |
| --- | --- | --- |
| -1.52 | COc1cccc(C2=N[C@@H](C(=O)O)CS2)c1O | 15.5 |
| -1.17 | C[C@]1(C(=O)O)CSC(c2cccc(O)c2O)=N1 | 23.1 |
| -0.7 | COc1ccc(C2=N[C@@](C)(C(=O)O)CS2)c(O)c1 | 24.4 |
| -1.05 | C[C@]1(C(=O)O)CSC(c2ccc(O)cc2O)=N1 [DEFERITRIN] | 13.4 |
